These results are taken from ChEMBL document CHEMBL1146579, “Antifungal agents from the roots of Cudrania cochinchinensis against Candida, Cryptococcus, and Aspergillus species” (2003).

Structures are written as SMILES. ≈ marks a conversion by molar mass, not a printed value. Where only a bound is given, the exact number is not on record here.

One test relates to Pichia kudriavzevii. In words: Antifungal activity against Candida krusei ATCC 6258 after 48 to 96 hrs by broth microdilution method. The format is functional. The method, boiled down: (§1)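 Broth microdilution followed NCCLS with slight modification, giving MIC. Compounds were dissolved in DMSO as a 12.8 mg/mL stock and diluted in RPMI-1640, with final solvent below 1%. Yeasts were kept on modified Sabouraud dextrose agar or potato dextrose agar slants, and filamentous fungi on potato dextrose agar.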
For orientation: Dilution methods test growth across graded concentrations, often in twofold steps.

Test [1] relates to Candida albicans. In words: Antifungal activity against Candida albicans ATCC 90028 after 48 to 96 hrs by broth microdilution method. The format is functional. The gist of the method: as §1
For test [2], the system named is Aspergillus fumigatus. The experiment in a line: Antifungal activity against Aspergillus fumigatus IFM 41236 after 48 to 96 hrs by broth microdilution method. The format is functional. The method, boiled down:
as §1

Test [3] relates to Candida albicans. In words: Antifungal activity against Candida albicans ATCC 90028 after 48 hrs by disk diffusion assay. The format is functional. The gist of the method:
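Pure compounds were dissolved in MeOH at 10 mg/mL, about 0.4 mg absorbed per 8 mm paper disk, then air-dried. Plates of Yeast Morphology Agar were incubated 48 h at 30 °C, and the diameter of the inhibition zone was measured.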
(In general: A growth-free zone around the sample is the usual read-out of agar diffusion tests.)

For the next test, the system named is Aspergillus nidulans. In words: Antifungal activity against Aspergillus nidulans IFM 5396 after 48 to 96 hrs by broth microdilution method. The class given is functional. The method, boiled down:
as §1

The test system of another test is Nakaseomyces glabratus. The experiment in a line: Antifungal activity against Candida glabrata ATCC 90030 after 48 to 96 hrs by broth microdilution method. The class given is functional. The method, boiled down: as §1
Another test relates to Cryptococcus neoformans. In words: Antifungal activity against Cryptococcus neoformans ATCC 90112 after 48 to 96 hrs by broth microdilution method. The format is functional. The method, boiled down: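 Broth microdilution followed NCCLS with slight modification, giving MIC. Yeasts were kept on modified Sabouraud dextrose agar or potato dextrose agar slants, and filamentous fungi on potato dextrose agar.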

In test [4] the test system is Aspergillus fumigatus. In words: Antifungal activity against Aspergillus fumigatus IFM 41374 after 48 to 96 hrs by broth microdilution method. The class given is functional. The method, boiled down:
as §1

The next test concerns Candida parapsilosis. In words: Antifungal activity against Candida parapsilosis ATCC 22019 after 48 to 96 hrs by broth microdilution method. The class given is functional. Particulars: Lodderomyces parapsilosis. The gist of the method: as §1
For test [5], the system named is Candida albicans. In words: Antifungal activity against Candida albicans ATCC 90028 at 100 ug/mL after 48 hrs by disk diffusion assay. The format is functional. The note with it: ATCC 90028, 48 h, read-out: IZ. The gist of the method: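 The 8 mm paper disk was dipped in the solution and air-dried. C. albicans ATCC 90028, preincubated in YPD broth, was the inoculum on Yeast Morphology Agar, incubated 48 h at 30 °C. Read-out was the diameter of the inhibition zone.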

For test [6], the system named is Candida albicans. In words: microbe, parasite or virus in culture. The note with it: ATCC 90028, 48 h, read-out: IZ.

As a reminder, the MIC is the lowest concentration that inhibits growth of the organism. Low readings indicate a more susceptible organism, high ones a less susceptible organism. Regarding `CC1Oc2cc3oc4c(O)c(O)ccc4c(=O)c3c(O)c2C1(C)C` (stereo not drawn) [TOXYLOXANTHONE C], the MIC with Pichia kudriavzevii was over 128 µg/mL; in the test on Candida albicans [1] it was over 128 µg/mL; with Aspergillus fumigatus [2], 8 µg/mL (≈ 24.4 µM); against Aspergillus nidulans it was 8 µg/mL (≈ 24.4 µM); in the test on Nakaseomyces glabratus, 8 µg/mL (≈ 24.4 µM); against Cryptococcus neoformans, 8 µg/mL (≈ 24.4 µM). The minimal inhibitory concentration (MIC) is 8 µg/mL (≈ 24.4 µM) against Aspergillus fumigatus [4] and over 128 µg/mL in the test with Candida parapsilosis. Besides, the “inhibition zone (IZ)” value in the test with Candida albicans [3] is reported as 9 mm.

Take `CC(C)=CCc1c(O)cc2occ(-c3ccc(O)cc3)c(=O)c2c1O` [WIGHTEONE]: the MIC with Pichia kudriavzevii is over 128 µg/mL; against Candida albicans [1] it was 16 µg/mL (≈ 47.3 µM); in the test with Aspergillus fumigatus [2], 2 µg/mL (≈ 5.91 µM); in the test on Aspergillus nidulans, 2 µg/mL (≈ 5.91 µM); against Nakaseomyces glabratus it was over 128 µg/mL; against Cryptococcus neoformans, 4 µg/mL (≈ 11.8 µM). Besides, the minimum inhibitory concentration (MIC) in the test on Aspergillus fumigatus [4] is 4 µg/mL (≈ 11.8 µM); in the test on Candida parapsilosis it was over 128 µg/mL. The “inhibition zone (IZ)” value in the test with Candida albicans [3] was 11 mm.

As to `C=CC(C)(C)c1c(O)cc2oc3c(O)c(O)ccc3c(=O)c2c1O` [CUDRAXANTHONE S], the MIC in the test with Pichia kudriavzevii is over 128 µg/mL; in the test with Candida albicans [1] it was 16 µg/mL (≈ 48.7 µM); in the test with Aspergillus fumigatus [2], 4 µg/mL (≈ 12.2 µM); with Aspergillus nidulans, 4 µg/mL (≈ 12.2 µM); against Nakaseomyces glabratus, 4 µg/mL (≈ 12.2 µM); in the test with Cryptococcus neoformans it was 2 µg/mL (≈ 6.09 µM). Moreover, the MIC against Aspergillus fumigatus [4] was 4 µg/mL (≈ 12.2 µM); against Candida parapsilosis, over 128 µg/mL. Further, the “inhibition zone (IZ)” value in the test with Candida albicans [3] stood at 9 mm.

In the case of `CC(C)=CCc1c(O)cccc1C(=O)c1c(O)cc(O)c(CC=C(C)C)c1O` [CUDRAPHENONE D], the MIC in the test on Pichia kudriavzevii worked out at 8 µg/mL (≈ 20.9 µM); in the test on Candida albicans [1], 16 µg/mL (≈ 41.8 µM); against Aspergillus fumigatus [2] it was 4 µg/mL (≈ 10.5 µM); in the test on Aspergillus nidulans it was 16 µg/mL (≈ 41.8 µM); in the test on Nakaseomyces glabratus, 32 µg/mL (≈ 83.7 µM); in the test on Cryptococcus neoformans, 2 µg/mL (≈ 5.23 µM). The minimal inhibitory concentration (MIC) in the test on Aspergillus fumigatus [4] was determined as 8 µg/mL (≈ 20.9 µM); in the test with Candida parapsilosis it was 64 µg/mL (≈ 167 µM). Besides, the “inhibition zone (IZ)” value in the test with Candida albicans [3] worked out at 11 mm.

With `COc1cc(-c2coc3cc(O)cc(O)c3c2=O)ccc1O` [3'-O-METHYLOROBOL], the minimal inhibitory concentration (MIC) with Pichia kudriavzevii, against Candida albicans [1], against Aspergillus fumigatus [2], against Aspergillus nidulans, against Nakaseomyces glabratus and in the test with Cryptococcus neoformans was over 128 µg/mL each time. In addition, the minimal inhibitory concentration (MIC) against Aspergillus fumigatus [4] and in the test with Candida parapsilosis was over 128 µg/mL in each case.

As for `CC(C)=CCc1cc(C(=O)c2cccc(O)c2CC=C(C)C)c(O)cc1O` [CUDRAPHENONE B], the MIC came out at 16 µg/mL (≈ 43.7 µM) against Pichia kudriavzevii; 16 µg/mL (≈ 43.7 µM) against Candida albicans [1]; 4 µg/mL (≈ 10.9 µM) against Aspergillus fumigatus [2]; 8 µg/mL (≈ 21.8 µM) in the test on Aspergillus nidulans; 16 µg/mL (≈ 43.7 µM) against Nakaseomyces glabratus; 4 µg/mL (≈ 10.9 µM) against Cryptococcus neoformans. The values for the MIC in the test with Aspergillus fumigatus [4] and in the test with Candida parapsilosis were 8 µg/mL (≈ 21.8 µM) and over 128 µg/mL, respectively.

`CC(C)=CCc1c(O)cc2c(c1O)C(=O)CC(c1ccc(O)cc1O)O2` (stereo not drawn) [CUDRAFLAVANONE B]: the minimal inhibitory concentration (MIC) came out at 64 µg/mL (≈ 180 µM) with Pichia kudriavzevii; 64 µg/mL (≈ 180 µM) in the test with Candida albicans [1]; 64 µg/mL (≈ 180 µM) against Aspergillus fumigatus [2]; 64 µg/mL (≈ 180 µM) against Aspergillus nidulans; 128 µg/mL (≈ 359 µM) in the test on Nakaseomyces glabratus; 32 µg/mL (≈ 89.8 µM) in the test with Cryptococcus neoformans. For the same molecule, the minimal inhibitory concentration (MIC) against Aspergillus fumigatus [4] was 64 µg/mL (≈ 180 µM); with Candida parapsilosis it was 128 µg/mL (≈ 359 µM). The “inhibition zone (IZ)” value with Candida albicans [3] was 9 mm.

Regarding `CC1(C)C=Cc2c(cc3oc4c(O)cccc4c(=O)c3c2O)O1`, the MIC against Pichia kudriavzevii was over 128 µg/mL; in the test with Candida albicans [1] it was over 128 µg/mL; against Aspergillus fumigatus [2], over 128 µg/mL; in the test with Aspergillus nidulans, over 128 µg/mL; with Nakaseomyces glabratus it was over 128 µg/mL; in the test with Cryptococcus neoformans, 32 µg/mL (≈ 103 µM). Moreover, the minimum inhibitory concentration (MIC) against Aspergillus fumigatus [4] and in the test with Candida parapsilosis was over 128 µg/mL in each case.

Regarding `COc1cc(O)c(C(=O)c2cccc(O)c2CC=C(C)C)c(O)c1` [CUDRANONE], the minimum inhibitory concentration (MIC) in the test on Pichia kudriavzevii was over 128 µg/mL; with Candida albicans [1] it was over 128 µg/mL; against Aspergillus fumigatus [2] it was 16 µg/mL (≈ 48.7 µM); with Aspergillus nidulans, 16 µg/mL (≈ 48.7 µM); in the test on Nakaseomyces glabratus, over 128 µg/mL; against Cryptococcus neoformans it was over 128 µg/mL. Also, the figures for the MIC in the test on Aspergillus fumigatus [4] and in the test on Candida parapsilosis were 32 µg/mL (≈ 97.5 µM) and over 128 µg/mL, respectively. For the same molecule, in the test with Candida albicans [3], the “inhibition zone (IZ)” value amounted to 9 mm.

With `CC(C)=CCc1c(O)cc(O)c2c1OC(c1ccc(O)cc1)CC2=O` (stereo not drawn) [SOPHORAFLAVANONE B], the MIC with Pichia kudriavzevii was 64 µg/mL (≈ 188 µM); in the test on Candida albicans [1], 64 µg/mL (≈ 188 µM); against Aspergillus fumigatus [2], 16 µg/mL (≈ 47 µM); against Aspergillus nidulans, 128 µg/mL (≈ 376 µM); in the test on Nakaseomyces glabratus, over 128 µg/mL; with Cryptococcus neoformans, 64 µg/mL (≈ 188 µM). Moreover, the MIC against Aspergillus fumigatus [4] and against Candida parapsilosis was over 128 µg/mL each time.

Take `CC(C)=CCc1c(O)cc2oc3ccc(O)cc3c(=O)c2c1O`: the MIC against Pichia kudriavzevii is over 128 µg/mL; in the test on Candida albicans [1], over 128 µg/mL; in the test on Aspergillus fumigatus [2], over 128 µg/mL; with Aspergillus nidulans it was over 128 µg/mL; against Nakaseomyces glabratus, over 128 µg/mL; against Cryptococcus neoformans, 128 µg/mL (≈ 410 µM). In addition, the MIC against Aspergillus fumigatus [4] and with Candida parapsilosis was over 128 µg/mL in each case. Also, the “inhibition zone (IZ)” value in the test on Candida albicans [3] is listed as 9 mm.

Turning to `C[C@@H]1[C@H](O)[C@@H](C)/C=C/C=C/C=C/C=C/C=C/C=C/C=C/[C@H](O[C@@H]2O[C@H](C)[C@@H](O)[C@H](N)[C@@H]2O)C[C@@H]2O[C@](O)(C[C@@H](O)C[C@@H](O)[C@H](O)CC[C@@H](O)C[C@@H](O)CC(=O)O[C@H]1C)C[C@H](O)[C@H]2C(=O)O` [AMPHOTERICIN B], the MIC in the test with Pichia kudriavzevii amounted to 2 µg/mL (≈ 2.16 µM); against Candida albicans [1] it was 2 µg/mL (≈ 2.16 µM); against Aspergillus fumigatus [2], 1 µg/mL (≈ 1.08 µM); with Aspergillus nidulans, 2 µg/mL (≈ 2.16 µM); in the test with Nakaseomyces glabratus, 1 µg/mL (≈ 1.08 µM); with Aspergillus fumigatus [4], 1 µg/mL (≈ 1.08 µM). Besides, the MIC in the test on Candida parapsilosis came out at 2 µg/mL (≈ 2.16 µM). For the same molecule, the “inhibition zone (IZ)” value in the test with Candida albicans [3] was determined as 22 mm. The zone of inhibition at 100 µg/mL with Candida albicans [5] was 18 mm.

For the molecule `CC(C)=CCc1c(O)cccc1C(=O)c1c(O)cc(O)c2c1OC(C)(C)C=C2` [CUDRAPHENONE C], the minimum inhibitory concentration (MIC) with Pichia kudriavzevii is 64 µg/mL (≈ 168 µM); in the test with Candida albicans [1], 64 µg/mL (≈ 168 µM); against Aspergillus fumigatus [2], 8 µg/mL (≈ 21 µM); in the test with Aspergillus nidulans it was 32 µg/mL (≈ 84.1 µM); in the test on Nakaseomyces glabratus, over 128 µg/mL; in the test with Cryptococcus neoformans, 16 µg/mL (≈ 42.1 µM). Besides, the MIC with Aspergillus fumigatus [4] was 16 µg/mL (≈ 42.1 µM); against Candida parapsilosis, over 128 µg/mL. Moreover, in the test on Candida albicans [3], the “inhibition zone (IZ)” value was 10 mm.

For the molecule `Clc1ccc(COC(Cn2ccnc2)c2ccc(Cl)cc2Cl)c(Cl)c1` (stereo not drawn) [MICONAZOLE], the MIC against Pichia kudriavzevii came out at 1 µg/mL (≈ 2.4 µM); against Candida albicans [1], 1 µg/mL (≈ 2.4 µM); with Aspergillus fumigatus [2], 0.5 µg/mL (≈ 1.2 µM); against Aspergillus nidulans, 0.25 µg/mL (≈ 0.601 µM); in the test on Nakaseomyces glabratus, 0.5 µg/mL (≈ 1.2 µM); in the test with Cryptococcus neoformans it was 0.064 µg/mL (≈ 0.154 µM). Further, the MIC against Aspergillus fumigatus [4] and with Candida parapsilosis was 0.5 µg/mL (≈ 1.2 µM) each time. Moreover, the “inhibition zone (IZ)” value in the test on Candida albicans [3] was found to be 14 mm. In addition, in the test with Candida albicans [6], the zone of inhibition at 10 µg/mL turned out to be 15 mm.
